The target in series [1] is T1, Adenosine receptor A2b (Homo sapiens) (UniProt P29275).
T1 sequence (whole entry): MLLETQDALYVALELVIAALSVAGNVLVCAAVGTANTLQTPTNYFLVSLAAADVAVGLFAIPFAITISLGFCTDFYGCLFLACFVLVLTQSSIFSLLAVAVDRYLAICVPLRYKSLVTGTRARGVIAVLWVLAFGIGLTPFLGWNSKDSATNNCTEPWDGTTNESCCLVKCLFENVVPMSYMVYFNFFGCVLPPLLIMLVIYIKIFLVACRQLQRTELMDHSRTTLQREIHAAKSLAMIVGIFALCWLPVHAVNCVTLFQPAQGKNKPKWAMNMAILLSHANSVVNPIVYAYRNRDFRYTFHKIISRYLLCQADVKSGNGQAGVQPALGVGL
The series can be described thus: Displacement of [3H]MRS-1754 from human adenosine A2B receptor expressed in HEK293 cell membranes at 30 uM after 90 mins relative to control. In a few lines:
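Membranes from HEK-293 cells stably transfected with human receptor, pre-treated with adenosine deaminase. Radioligands: 1 nM [3H]DPCPX (A1), 1 nM [3H]ZM241385 (A2A), 1.6 nM [3H]MRS-1754 (A2B), 2 nM [3H]HEMADO (A3). Buffers: Tris pH 7.4 (A1, A2A, A3) or pH 6.5 (A2B), with ADA. Incubated 90 min at room temperature, then filtered. Nonspecific binding defined with 100 µM NECA. Ki from 8 concentrations run in triplicate.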
Background: In a radioligand displacement assay an active substance lowers the binding of a labelled ligand.

Series [2] is described as follows: Drug metabolism assessed as dehydration by metabolic soft spot analysis. The format is physicochemical.
In series [3] the test system is Rattus norvegicus. Put plainly: Kaliuretic activity in Wistar rat at 3 to 30 mg/kg, po via gavage measured after 4 hrs. The format is functional, organism-based. In a few lines:
(§1)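 Male Wistar rats (250-300 g, n = 6) dosed orally at 5 mL/kg. Vehicles: DMAC 5%/NaOH/saline, or NMP 10%/PEG-400 20%/saline pH 12.0. Rats were then kept singly in metabolic cages without food or water for 4 h. Urine volume, Na+ and K+ were measured with a biochemistry analyser.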

The subject of series [4] is Rattus norvegicus. The series can be described thus: Effect on serum Na+ level in Wistar rat at 3 to 30 mg/kg, po via gavage. To be noted: in vivo. The class given is ADME, organism-based.
In series [5] the test system is Rattus norvegicus. The series can be described thus: Natriuretic activity in Wistar rat at 3 to 30 mg/kg, po via gavage measured after 4 hrs. The class given is functional, organism-based. In a few lines: as §1
A short description of series [6]: Ratio of drug level in Wistar rat brain to plasma at 5 mg/kg, po via gavage measured at 1 hr post dose by LC-Ms/MS analysis. The class given is ADME, organism-based. To be noted: read-out: BPR. The essentials:
(§2)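 Male Wistar rats, fasted overnight and for 2 h after dosing, given an oral solution at 5 mg/kg (0.5 mg/mL). Vehicle: NMP 10% with Labrasol 30% or PEG-400 20%, in citrate buffer […]. Blood and brain were taken at discrete time points, n = 2 per time point. Brain was homogenized 1:2 in PBS. Samples were precipitated with acetonitrile and run on LC-MS/MS; LLOQ 10 ng/mL.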

A short description of series [7]: Ratio of drug level in Wistar rat brain to plasma at 5 mg/kg, po via gavage measured at 4 hrs post dose by LC-Ms/MS analysis. The class given is ADME, organism-based. To be noted: read-out: BPR. In a few lines: as §2
In series [8] the test system is Rattus norvegicus. Put plainly: Diuretic activity in Wistar rat at 10 to 30 mg/kg, po via gavage measured after 4 hrs. The format is functional, organism-based. The essentials:
as §1

Activity calls are given as the source filed them. No cut-off for these calls is given here.

One may read the inhibition as the percentage by which the read-out fell short of the control. A low value points to little suppression. In series [1], `CCCn1c(Oc2cccnc2C)nc2nc(C3CCCC3)[nH]c2c1=O` had an inhibition of 91%. The Drug metabolism result in series [2] is on record as “Metabolite_Detected”.
For the molecule `CCCn1c(Oc2ccc(F)c(F)c2)nc2nc(C3CCCC3)[nH]c2c1=O`, the outcome in series [3], in series [5] and in series [8] was Active. Besides, in series [4], the Activity entry is on record as “Non-Toxic”. In addition, the Kp at 1 h in series [6] worked out at 0.05. The Kp at 4 h in series [7] is 0.05.

These data come from ChEMBL document CHEMBL3992564, “Design and synthesis of novel, potent and selective hypoxanthine analogs as adenosine A1 receptor antagonists and their biological evaluation” (Bioorg Med Chem, 2017).
